FXIa inh: factor XIa (human) inhibition. P03951. purified FXIa, Boc-Glu-Ala-Arg-AMC fluorogenic substrate. inhibition, % at 5 µM. 220,000 tested, 0.14% active;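 active = inhibition of at least 40%; inactive = inhibition below 40%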;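 also: fluorescence of freed AMC excited at 355 nm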
Target sequence (P03951 19-387 limits assumed): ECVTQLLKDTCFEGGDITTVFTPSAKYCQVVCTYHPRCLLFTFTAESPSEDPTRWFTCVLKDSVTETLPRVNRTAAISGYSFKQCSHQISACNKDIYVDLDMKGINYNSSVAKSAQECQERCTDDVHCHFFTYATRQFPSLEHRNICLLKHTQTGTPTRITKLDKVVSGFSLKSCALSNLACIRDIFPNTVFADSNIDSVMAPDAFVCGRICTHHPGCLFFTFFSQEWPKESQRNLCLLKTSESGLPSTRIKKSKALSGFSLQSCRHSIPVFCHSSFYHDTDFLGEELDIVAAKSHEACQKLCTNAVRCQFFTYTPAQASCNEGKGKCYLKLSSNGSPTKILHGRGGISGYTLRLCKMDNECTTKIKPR
Target sequence (P03951 388-625 limits assumed): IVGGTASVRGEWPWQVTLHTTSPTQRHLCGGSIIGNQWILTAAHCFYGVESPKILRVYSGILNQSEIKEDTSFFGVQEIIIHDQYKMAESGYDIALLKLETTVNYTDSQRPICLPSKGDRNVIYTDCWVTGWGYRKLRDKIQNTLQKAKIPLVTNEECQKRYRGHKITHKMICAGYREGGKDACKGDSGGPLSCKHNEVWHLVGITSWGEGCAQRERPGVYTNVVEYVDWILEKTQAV
Wee1 stabilizer: human Wee1 degradation inhibition, primary screen; P30291; HeLa Luc-Wee1K328M stability, luciferase luminescence; 100% = proteasome inhibitor MG132 effect; reporter increase, % at 5 µM; 220,000 tested, 1.2% active; AID 1321;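 active = activation above the mean of all tested compounds plus 3 SD, set per screening run, cut at about 8.8% in these data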;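 also: cells exposed to compound for 20 h before luminescence read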
hK5 inh: kallikrein 5 (human) inhibition; recombinant hK5, fluorogenic AMC substrate cleavage; inhibition, % at 5 µM; 210,000 tested, 0.59% active; AID 873;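 active = inhibition of 40% or more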
FXIIa inh: blocks human coagulation factor XIIa protease activity. P00748. purified FXIIa, Boc-QGR-AMC fluorogenic substrate, 2 h. inhibition, % at 5 µM. 220,000 tested, 0.3% active; in the data active = inhibition above about 40%
Thrombin inh: thrombin (human) inhibition. P00734. alpha-thrombin, Boc-VPR-AMC fluorogenic substrate cleavage. inhibition, % at 5 µM. 220,000 tested, 0.26% active. AID 1046;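 active = inhibition at or above 40%; inactive = inhibition below 40%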
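System – human alpha-thrombin protein · Reagent – Boc-VPR-AMC substrate, 15 µM final · Compound – 5 µM single dose in 0.2% DMSO · Schedule – reaction at room temperature · Technique – AMC fluorescence at 355 nm excitation and 460 nm emission · Read-out basis – % inhibition relative to enzyme controls and enzyme-free blanks · Control set – no-compound enzyme wells and no-enzyme blanks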
Large screens that a line does not name were inactive. Hits are enriched below; roughly 2.2% of the tested compounds scored in any of these assays.

O=C(CSc1ncn[nH]1)Nc1ccc(S(=O)(=O)N2CCCC2)cc1	none
COc1ccc(NS(=O)(=O)c2ccc(N3CCCC3)c(NC(=S)Nc3cccc(C)c3C)c2)cc1	none
CC(=O)c1sc(NC(=O)COc2ccc(Cl)cc2C)nc1C	hK5 inh 59, FXIIa inh 71
CSc1c(CC(=O)NCCO)n(C)c2ccccc12	hK5 inh 51
COc1cc(Cl)c(C)cc1NC(=O)CSC	FXIIa inh 43
O=[N+]([O-])c1ccc(C2Nc3cccc4cccc(c34)N2)cc1	hK5 inh 63
CCOc1cc(S(=O)(=O)N2CCCCC2)ccc1Cl	hK5 inh 60, Thrombin inh 104
CCCCn1c(SCC(=O)Nc2cccc(C)n2)nnc1-c1ccco1	Wee1 stabilizer 9.1
Cc1sc(NC(=O)c2ccco2)c(CN2CCN(c3ccc(F)cc3)CC2)c1C	FXIIa inh 57
CCS(=O)(=O)N1CCC(C(=O)NCCCOC)CC1	Wee1 stabilizer 10
O=C(OCC(=O)N1CCCc2ccccc21)c1ccc(Cl)nc1	FXIIa inh 47.0
CC(C)(C)c1ccc(NC(=O)COC(=O)CCN2C(=O)c3cccc([N+](=O)[O-])c3C2=O)cc1	Wee1 stabilizer 17
CC1CN(c2nc3ccccc3nc2C(C#N)C(=O)OC2CCCCC2)CC(C)O1 (stereo not given)	hK5 inh 64
CN(CCOC(=O)c1ccc2c(c1)OCO2)C(C)(C)C	none
CC(=O)Nc1ccc(C(=O)CSc2nccc(=O)[nH]2)cc1	none (no result: hK5 inh)
CC(=O)c1sc2nsc(SCCN3CCOCC3)c2c1N	Wee1 stabilizer 9.0
CC1(C)C2CCC1(C)C1(C2)NC(=O)c2ccccc2O1 (stereo not given)	none
COc1cccc(C(=O)N=c2sc3cc(S(C)(=O)=O)ccc3n2C)c1	none
O=S(=O)(c1ccccc1)N1N=C(c2ccccc2)CC1c1ccccc1 (stereo not given)	none (no result: hK5 inh)
CN(C)CCNC(=O)CNC(=S)N(Cc1ccccc1)Cc1cccnc1	none
COc1ccc(C(=O)Nc2ccccc2C(=O)O)cc1Cl	hK5 inh 46.6
COc1cccc(-c2csc(N3CCN(C(=S)Nc4ccccc4)CC3)n2)c1	hK5 inh 112
COc1ccc(C2CC(c3cccs3)=NN2c2nc(-c3ccccc3)cs2)cc1OC (stereo not given)	none
O=S(=O)(Cc1ccccc1)c1cnc2ccccc2n1	none
COc1ccc(C2=CSC3=NCCN23)cc1F	FXIIa inh 101.1
O=c1c2ccccc2nc2n1CCC2	hK5 inh 60
CC(=O)n1nc(-c2cccc(C)c2)nc1SCC(=O)Nc1ccccc1	Thrombin inh 77
CC(C)(O)C#Cc1ccc(CN2CCN(C3CCCC3)C(CCO)C2)cc1 (stereo not given)	none
Cc1c(C(N)=O)sc2ncn(CC(=O)NCCc3ccccc3)c(=O)c12	none (no result: hK5 inh)
Cc1ccc(C(=O)N/N=C\c2c(C)nn(-c3ccccc3)c2Cl)cn1	hK5 inh 41
CCc1ccc(C(=O)CSc2nc3ccccc3c(=O)[nH]2)cc1	none
COC(=O)c1nc(NC(=O)C(C)(C)C)n[nH]1	Thrombin inh 56
N#Cc1cc2c(nc1SCc1ccc(Cl)nc1)CCCCC2	none
CN(C)S(=O)(=O)c1ccc(NC(=O)c2ccc3ncsc3c2)cc1	none
O=C(CN1C(=O)c2cccc3cccc1c23)Nc1ccc2c(c1)OCO2	none
COCCCNC(=O)c1c(N)n(-c2ccc3c(c2)OCO3)c2nc3ccccc3nc12	hK5 inh 105
O=C1CC(N2CCN(c3ccc(C(=O)c4ccc(F)cc4)cc3)CC2)C(=O)N1 (stereo not given)	Wee1 stabilizer 8.9
O=C(NCc1ccccn1)c1ccc(-c2ccccc2)cc1	none
N#Cc1ccc(C(=O)Nc2nnc(-c3ccccn3)o2)cc1	Wee1 stabilizer 9.4
CC1(C)C2CCC(C2)C1(C)N=C1OC(CCl)CS1 (stereo not given)	FXIa inh 53, hK5 inh 52
O=C(Nc1ccccc1Cl)c1ccccc1Cl	none
CC(=O)N=c1n(C)c2ccccc2n1CCOc1ccccc1	none
COc1ccc(OC)c(Cc2nnc(CCC(=O)NCc3ccc(C)s3)o2)c1	none
